Assay results taken from ChEMBL document CHEMBL1158816, “Meroterpenes from the ascidian Aplidium aff. densum” (J Nat Prod, 2005).
Values after ≈ are worked out from the molar mass of the structure shown.

Experiments:
Escherichia coli = assay: Antimicrobial activity against Escherichia coli by broth dilution method; format: functional
Outline: (§1)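 Broth dilution per NCCLS guidelines; compounds in DMSO (at most 5% of total volume) incubated with bacteria (Institut Pasteur strains) in PB medium, 37 °C, 24 h with stirring. Growth read as optical density at 630 nm. Triplicate, averaged. Where growth was absent, medium plated on rich solid medium to tell bacteriostatic from bactericidal.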

Micrococcus luteus = assay: Antimicrobial activity against Micrococcus luteus by broth dilution method; format: functional; outline: as §1
CCRF-CEM = assay: Cytotoxicity against human wild type CEM cells after 72 hrs; format: functional, cell-based
Outline: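 CCRF-CEM (CEM-WT) acute lymphoblastic leukemia cells grown in RPMI 1640 with L-glutamine, 10% FCS, penicillin/streptomycin, 5% CO2, 37 °C. Serial dilutions in medium (10^-4 to 1 mg/mL) added to 2 × 10^5 cells/mL without medium renewal. Cells counted with a particle counter over time. IC50 taken at 72 h; triplicate, averaged.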

| MIC (Escherichia coli) [µM] | MIC (Micrococcus luteus) [µM] | Compound | IC50 (CCRF-CEM) |
| --- | --- | --- | --- |
| > 2000 | > 2000 | CC1=CC2C(CC1)C(C)(C)OC21CC(=O)C=CC1=O (configuration not stated) [CONIDIONE] | – |
| > 2000 | 510 (≈ 125 µg/mL) | CC(C)=CCCC1(C)C=Cc2cc(O)ccc2O1 (configuration not stated) [CORDIACHROMENE A] | 30 µM |
| > 2000 | > 2000 | COC(C)(C)[C@H]1CCC(C)=C[C@H]1c1cc(O)ccc1O [METHOXYCONIDIOL] | – |

| Compound | MIC (Escherichia coli) [µM] | MIC (Micrococcus luteus) [µM] | IC50 (CCRF-CEM) |
| --- | --- | --- | --- |
| Cc1ccc2c(c1)-c1cc(O)ccc1OC2(C)C [DIDEHYDROCONICOL] | > 2000 | 510 (≈ 123 µg/mL) | – |
| CC1=C[C@@H]2c3cc(O)ccc3OC(C)(C)[C@@H]2CC1 [EPICONICOL] | > 2000 | 130 (≈ 31.8 µg/mL) | 60 µmol |
